Reference: article PMC4893919 (Molecular cancer therapeutics, 2016)
Where “and” joins values, the source holds several entries; their conditions need not be identical. Equal values may be shown once. Read-outs that look alike come from different tables or passages of the source.

How the values were obtained:
A375 xenografts = experiment: A375 xenograft tumor model; assay type: in vivo, NOD/SCID mice
Summary of the method: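 A375 cells (3×10^6) were injected subcutaneously into the flanks of 6-week-old female NOD/SCID mice. At about 50 mm³, mice were randomised, n = 8 per group. Dosing was PLX4032 20 mg/kg/day and test compound 20 mg/kg every two days. Combination arms alternated test compound (20 mg/kg every four days) with PLX4032 (20 mg/kg every two days). Volume (a×b²×0.5) was measured every three days. Tumours were dissected and weighed. TGI compared volume change with vehicle.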

[1] = system: Melanocyte (Normal cells); experiment: MTT cell viability assay, normal melanocytes; assay type: cell-based; settings: read-out: IC50, Melanocyte (Normal cells); 24 h treatment, human cells
Summary of the method: (§1)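 Cells were seeded in 96-well plates overnight, then exposed to test compound for 24 h at concentrations up to 10 μM. Growth was read by MTT as OD570. Viability was expressed relative to vehicle (0.5% DMSO) set as 100%, and IC50 was derived from this.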

A375-R cells [2] = experiment: Cell cycle analysis, A375-R; assay type: cell-based, human
Summary of the method: (§2)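 Cells were synchronised in medium with 1% FBS for 12 h, then given fresh 10% FBS medium with vehicle or test compound for 24 h. Adherent and floating cells were pooled, fixed overnight in ice-cold 70% ethanol at 4°C, and stained with propidium iodide/RNase A for 30 min at room temperature in the dark. Cells were then analysed by flow cytometry.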

[3] = system: A375-R cells (acquired vemurafenib resistance); experiment: MTT cell viability assay, A375-R; assay type: cell-based, human
[4] = system: MeWo (No NRAS or BRAF mutation); experiment: MTT cell viability assay, MeWo; assay type: cell-based; settings: read-out: IC50, MeWo (No NRAS or BRAF mutation); 24 h treatment, human cell line
Summary of the method: as §1

A375-R cells [5] = experiment: ROS measurement, A375-R; assay type: cell-based, human; settings: 5 µM, 2 h
SK-MEL-2 (NRAS mutation) = experiment: MTT cell viability assay, SK-MEL-2; assay type: cell-based; settings: read-out: IC50, SK-MEL-2 (NRAS mutation); 24 h treatment, human cell line
Summary of the method: as §1

A2058 (BRAF mutation) = experiment: MTT cell viability assay, A2058; assay type: cell-based; settings: read-out: IC50, A2058 (BRAF mutation); 24 h treatment, human cell line
Summary of the method: as §1

A375 cells [6] = experiment: Colony formation assay, A375; assay type: cell-based, human; settings: for inhibition of colony formation: 21 days
Summary of the method: (§3)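 A375 or A375-R cells were grown in 24-well plates with treatment for 21 days, with drug-containing medium renewed every three days. Colonies were stained with 0.1% crystal violet in PBS. Dye was extracted with 20% acetic acid and absorbance read at 595 nm. Values are colony formation relative to control, n = 4.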

[7] = system: A375-R xenografts (acquired vemurafenib resistance); experiment: A375-R xenograft tumor model; assay type: in vivo, NOD/SCID mice
Summary of the method: (§4)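 Female NOD/SCID mice, 6 weeks old, received 3×10^6 A375-R or A2058 cells subcutaneously in the flank. Treatment began at about 50 mm³ tumour volume, with 8 mice per randomised group. Doses were PLX4032 75 mg/kg/day and test compound 20 mg/kg every two days; combination arms alternated the two, each every two days. Tumour volume (a×b²×0.5) and body weight were recorded every three days. TGI used initial-to-final volume change versus vehicle.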

A375 cells [8] = experiment: ROS measurement, A375; assay type: cell-based, human; settings: A375, 5 µM, 2 h
A375-R cells [9] = experiment: Colony formation assay, A375-R; assay type: cell-based, human; settings: 21 days
Summary of the method: as §3

A375 cells [10] = experiment: Cell cycle analysis, A375; assay type: cell-based, human; settings: A375, 24 h
Summary of the method: as §2

A375 (BRAF mutation) = experiment: MTT cell viability assay, A375; assay type: cell-based, human
A375 cells [11] = experiment: Apoptosis detection; assay type: cell-based, human; settings: A375, 72 h
Summary of the method: (§5)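 Cells were seeded in 6-well plates and exposed to vehicle or test compound for 72 h. Apoptotic cells were scored by Annexin V-FITC plus propidium iodide double staining and flow cytometry.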

B16-F10 (NRAS mutation) = experiment: MTT cell viability assay, B16-F10; assay type: cell-based; settings: read-out: IC50, B16-F10 (NRAS mutation); 24 h treatment, mouse cell line
Summary of the method: as §1

metastatic melanoma = settings: cited from earlier work
[12] = system: A2058 xenografts (intrinsic vemurafenib resistance); experiment: A2058 xenograft tumor model; assay type: in vivo, NOD/SCID mice; settings: 75 mg/kg/day, 24 doses in total
Summary of the method: as §4

A375-R cells [13] = experiment: Apoptosis detection, A375-R; assay type: cell-based, human
Summary of the method: as §5

[14] = 20 mg/kg/every two days, 12 doses in total
[15] = read-out: IC50, A375 (BRAF mutation), 24 h treatment, human cell line
[16] = 20 mg/kg/day, 24 doses in total

SMILES | IC50 [1] [µM] | IC50 [4] [µM] | IC50 (SK-MEL-2 (NRAS mutation)) [µM] | IC50 (A2058 (BRAF mutation)) [µM] | IC50 (A375 (BRAF mutation); [15]) | IC50 (B16-F10 (NRAS mutation)) [µM] | also measured
C=C(C)C(=O)O[C@H]1CC2=C[C@@H](C/C(C)=C/[C@H]3OC(=O)C(=C)[C@H]13)OC2=O [DET, deoxyelephantopin] | > 10 | > 10 | > 10 | > 10 | 6 µM and 5.9 µM | 6 ± 0.13 | reduction of tumor mass (A375 xenografts; [14]): 47.5%; tumor growth inhibition (TGI) (A375 xenografts; [14]): 71.0%; effect on cell-cycle distribution (A375-R cells [2]): G2/M-phase cell-cycle arrest; inhibition of A375-R cell viability ([3]; 2 µM, 72 h): 65%; increase of ROS level (A375-R cells [5]): more than 2 fold; inhibition of colony formation (A375 cells [6]; 1 µM): 38%; inhibition of colony formation (A375 cells [6]; 2.5 µM): 65%; inhibition of colony formation (A375 cells [6]; 5 µM): 91%; tumor growth inhibition (TGI) ([7]; A375-R, 20 mg/kg/every two days, 12 doses in total): 31.2%; increase of ROS level (A375 cells [8]): more than 2 fold; effect on colony formation of A375-R cells (A375-R cells [9]): inhibited colony formation; effect on cell-cycle distribution (A375 cells [10]): induced G2/M-phase arrest; inhibition of A375 cell viability (A375 (BRAF mutation); 2 µM, 72 h): 55%; apoptosis (A375 cells [11]): ≤ 67.8%
C=C1C(=O)OC2CC3=C[C@@H](C/C(C)=C/C(O)[C@H]12)OC3=O (stereo partly shown) [DETD-3] | > 10 | > 10 | > 10 | > 10 | > 10 µM | > 10 | –
C=C1C(=O)OC2CC3=C[C@@H](C/C(C)=C/C(OC(=O)/C(C)=C/CC)[C@H]12)OC3=O (stereo partly shown) [DETD-5] | > 10 | > 10 | 7.8 ± 0.14 | 5.8 ± 0.08 | 4.1 ± 0.15 µM | 4.7 ± 0.03 | –
C=C1C(=O)OC2CC3=C[C@@H](C/C(C)=C/C(OC(=O)C(C)CC)[C@H]12)OC3=O (stereo partly shown) [DETD-13] | > 10 | > 10 | > 10 | > 10 | > 10 µM | 7.1 ± 0.09 | –
C=C1C(=O)OC2CC3=C[C@@H](C/C(C)=C/C(OC(C)=O)[C@H]12)OC3=O (stereo partly shown) [DETD-17] | > 10 | > 10 | > 10 | > 10 | > 10 µM | > 10 | –
C=C(CC)C(=O)OC1/C=C(\C)C[C@@H]2C=C(CC3OC(=O)C(=C)[C@@H]13)C(=O)O2 (stereo partly shown) [DETD-19] | > 10 | > 10 | > 10 | > 10 | > 10 µM | 7.8 ± 0.28 | –
C=C1C(=O)OC2CC3=C[C@@H](C/C(C)=C/C(OC(=O)/C=C/C)[C@H]12)OC3=O (stereo partly shown) [DETD-24] | > 10 | > 10 | > 10 | > 10 | > 10 µM | > 10 | –
C=C1C(=O)OC2CC3=C[C@@H](C/C(C)=C/C(OC(=O)c4ccccc4)[C@H]12)OC3=O (stereo partly shown) [DETD-31] | > 10 | > 10 | > 10 | > 10 | 4.3 ± 0.62 µM | 2.9 ± 0.78 | –
C=C1C(=O)OC2CC3=C[C@@H](C/C(C)=C/C(OC(=O)c4ccc(C)cc4)[C@H]12)OC3=O (stereo partly shown) [DETD-33] | > 10 | 6.7 ± 0.22 | 5.9 ± 0.2 | 4.2 ± 0.09 | 2.9 ± 0.26 µM | 2.2 ± 0.29 | –
C=C1C(=O)OC2CC3=C[C@@H](C/C(C)=C/C(OC(=O)Cc4ccccc4)[C@H]12)OC3=O (stereo partly shown) [DETD-43] | > 10 | > 10 | 8.2 ± 0.27 | 8.7 ± 0.33 | 3.6 ± 0.25 µM | 7.4 ± 0.48 | –
CC(=O)N[C@@H](CS)C(=O)O [NAC, N-acetyl-L-cysteine, reference compound] | – | – | – | – | – | – | effect on A375-R cell viability ([3]; 5 mM alone): did not affect; effect on A375 cell viability (A375 (BRAF mutation); 5 mM alone): did not affect
CCCS(=O)(=O)Nc1ccc(F)c(C(=O)c2c[nH]c3ncc(-c4ccc(Cl)cc4)cc23)c1F [PLX4032, vemurafenib, reference compound] | – | – | – | – | – | – | average time to relapse after therapy (metastatic melanoma; melanoma patients): ≤ 7 months; reduction of tumor mass (A375 xenografts; [16]): 71.9%; tumor growth inhibition (TGI) (A375 xenografts; [16]): 87.4%; effect on cell-cycle distribution (A375-R cells [2]): no effect; IC50 ([3]; Homo sapiens, 72 h, read-out: IC50 on A375-R cells): 7.34 µM; fold less sensitive, A375-R compared to parental cell line ([3]; IC50 A375-R vs A375): 100 fold; anti-tumor activity [12]: no anti-tumor activity; apoptosis (A375-R cells [13]): no effect; inhibition at 0.1 µM (A375 cells [6]; Homo sapiens, A-375, 504 h, read-out: inhibition of colony formation): 55%; anti-tumor activity ([7]; A375-R xenograft, 75 mg/kg/day, 24 doses in total): no anti-tumor activity; effect on colony formation of A375-R cells (A375-R cells [9]): no inhibitory effect; effect on cell-cycle distribution (A375 cells [10]): G1-phase cell-cycle arrest; IC50 (A375 (BRAF mutation); Homo sapiens, A-375, 72 h, read-out: IC50 on A375 cells): 0.07 µM; apoptosis (A375 cells [11]): 10.4%
CN(C)/N=N/c1[nH]cnc1C(N)=O [dacarbazine] | – | – | – | – | – | – | complete response (metastatic melanoma; metastatic melanoma): less than 5%
